Data reported in ChEMBL document CHEMBL3272003, “(-)-3-Isothujone, a small nonnitrogenous molecule with antinociceptive activity in mice” (J Med Chem, 1976).
Calls of active or inactive are those of the source. The calls are words filed in the database; no cut-off is given here.

Legend:
[1] = tested on: Mus musculus; test: Antinociceptive activity in sc dosed male white mouse by hot plate test; assay type: functional
[2] = tested on: Mus musculus; test: Antinociceptive activity in male white mouse at 20 mg/kg, sc by Nilsen test; assay type: functional, organism-based; design: dose 20 mg/kg
[3] = tested on: Mus musculus; test: Antinociceptive activity in sc dosed male white mouse by Nilsen test; assay type: functional
[4] = Toxicity in sc dosed male white mouse; assay type: organism-based; conditions: in vivo
Method in brief: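 LD50 determined in the same male white mouse strain, with the same vehicle and subcutaneous route as the antinociceptive tests. Room temperature was 23 °C. 95% confidence limits were obtained by probit analysis.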

[5] = tested on: Mus musculus; test: Antinociceptive activity in male white mouse at 100 mg/kg, sc by hot plate test; assay type: functional, organism-based; design: dose 100 mg/kg
Method in brief: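 Hot-plate antinociception test in male white mice, run by the standard method, with the compound given subcutaneously. Room temperature was held at 23 °C during testing.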

[6] = tested on: Mus musculus; test: Antinociceptive activity in male white mouse at 100 mg/kg, sc by Nilsen test; assay type: functional, organism-based; design: dose 100 mg/kg
[7] = tested on: Mus musculus; test: Toxicity in male white mouse assessed as induction of convulsions at 100 mg/kg, sc; assay type: organism-based; design: dose 100 mg/kg, route subcutaneous; conditions: in vivo
[8] = tested on: Mus musculus; test: Toxicity in male white mouse assessed as induction of convulsions at 50 mg/kg, sc; assay type: organism-based; design: dose 50 mg/kg, route subcutaneous; conditions: in vivo
[9] = tested on: Mus musculus; test: Toxicity in male white mouse assessed as induction of convulsions<40 mg/kg, sc; assay type: organism-based; conditions: in vivo

In the case of `CCCCCc1cc(O)c2c(c1)OC(C)(C)[C@@H]1CC=C(C)CC21` (some centres undefined), the ED50 [1] is reported as 8.8 mg/kg and the Activity [2] is reported as “inactive”.
For `COc1ccc2c3c1O[C@H]1[C@@H](O)C=C[C@H]4[C@@H](C2)N(C)CC[C@@]341.Cl`, the ED50 [1] was 7.5 mg/kg, the ED50 [3] was 4.5 mg/kg and the LD50 [4] was 270 mg/kg.
`CC1C(=O)C[C@]2(C(C)C)C[C@H]12` (mixture of isomers) gave an ED50 [1] of 16.7 mg/kg and an LD50 [4] of 134 mg/kg.
`CN1CC[C@]23c4c5ccc(O)c4O[C@H]2[C@@H](O)C=C[C@H]3[C@H]1C5.CN1CC[C@]23c4c5ccc(O)c4O[C@H]2[C@@H](O)C=C[C@H]3[C@H]1C5.O=S(=O)(O)O` gave an ED50 [1] of 1.2 mg/kg and an ED50 [3] of 0.8 mg/kg.
With `CC(C)[C@]12CC(=O)[C@@H](C)[C@H]1C2` the Activity [5] was “Active”, the Activity [6] was “Active” and the LD50 [4] was 442 mg/kg. For the same compound, the Activity [7] was “Toxic”.
With `CC(C)[C@]12CC(=O)[C@H](C)[C@H]1C2` the ED50 [1] was 6.5 mg/kg, the ED50 [3] was 14.1 mg/kg and the LD50 [4] was 87.5 mg/kg. The Activity [8] was “Toxic” and the Activity [9] was “Non-toxic”.
`CC(C)[C@]12C[C@@H](O)[C@H](C)[C@H]1C2` gave an ED50 [1] of 33.3 mg/kg.
With `CCCCCc1cc(O)c2c(c1)OC(C)(C)C1CC=C(CO)CC21` (centres undefined) the ED50 [1] was 1.9 mg/kg and the ED50 [3] was 5.4 mg/kg.
For `CCCCCc1cc(O)c2c(c1)OC(C)(C)[C@@H]1CCC(C)=C[C@@H]21` [DRONABINOL], the ED50 [1] was 9.6 mg/kg.
`CCC(=O)C(CC(C)N(C)C)(c1ccccc1)c1ccccc1` (racemic) [METHADONE] showed an ED50 [1] of 0.8 mg/kg and an LD50 [4] of 44 mg/kg.
